Reference: ChEMBL document CHEMBL1208768, “Synthesis, selective anti-Helicobacter pylori activity, and cytotoxicity of novel N-substituted-2-oxo-2H-1-benzopyran-3-carboxamides” (Bioorg Med Chem Lett, 2010)
In brackets after ≈: the same amount, converted by molar mass. Activity calls are given as the source filed them. The rule behind the calls is not given here.

Columns and labels:
[Candida] sake = Antifungal activity against Candida sake after 24 hrs by broth microdilution method; format: functional; details: Fermentozyma sake
Outline: (§1)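 Candida isolates from respiratory-tract specimens, tested by NCCLS broth microdilution in Sabouraud dextrose broth. Serial compound dilutions inoculated to 10³/mL, with fungus-only and medium-only controls. Incubated 24 h at 37 °C. MIC was the lowest concentration with complete visible growth inhibition.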

AGS [1] = experiment: Antiinflammatory activity in human AGS cells assessed as inhibition of IL-8 production at 5 ug/mL after 24 hrs; format: functional, cell-based
Outline: (§2)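 AGS gastric adenocarcinoma cells were grown in F-12K with 10% FBS. They were seeded at 1 × 10⁵/mL for 24 h, preincubated 1 h with compound at 5 or 0.5 µg/mL, then exposed to H. pylori.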

AGS [2] = experiment: Antiinflammatory activity in human AGS cells assessed as inhibition of IL-8 production at 0.5 ug/mL after 24 hrs; format: functional, cell-based; outline: as §2
Pichia kudriavzevii = experiment: Antifungal activity against Candida krusei after 24 hrs by broth microdilution method; format: functional; outline: as §1
Helicobacter pylori [3] = experiment: Antibacterial activity against metronidazole-resistant Helicobacter pylori isolate 18 after 72 hrs by agar dilution method; format: functional; details: isolate 18, 72 h
Outline: (§3)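 H. pylori clinical isolates (ATCC 43504 control each session) stored at -80 °C and subcultured twice on Columbia agar with 10% horse serum and 0.25% yeast extract. Suspensions of 0.5 McFarland were spotted by Steer's replicator at about 5 × 10⁵ CFU/spot onto agar with twofold compound dilutions. Plates were incubated 72 h at 37 °C in 10% CO₂. MIC was the lowest concentration without visible growth.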

Klebsiella oxytoca = experiment: Antibacterial activity against Klebsiella oxytoca after 18 to 22 hrs by broth microdilution method; format: functional
Outline: (§4)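 Clinical respiratory-tract isolates from patients, subcultured for purity and identified conventionally. Broth microdilution per NCCLS in Mueller–Hinton II broth; each plate had growth controls (bacteria, no compound) and medium-only controls. Incubation 18–22 h at 35 °C. MIC taken as the lowest concentration giving complete growth inhibition by unaided eye.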

Helicobacter pylori [4] = experiment: Antibacterial activity against metronidazole-resistant Helicobacter pylori NCTC 11637 after 72 hrs by agar dilution method; format: functional; details: NCTC 11637, 72 h; outline: as §3
Helicobacter pylori [5] = experiment: Antibacterial activity against metronidazole-resistant Helicobacter pylori isolate 8 after 72 hrs by agar dilution method; format: functional; details: isolate 8, 72 h; outline: as §3
Helicobacter pylori [6] = experiment: Antibacterial activity against Helicobacter pylori ATCC 43504 clinical isolates after 72 hrs by agar dilution method; format: functional; details: ATCC 43504, 72 h
Outline: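 Agar dilution per NCCLS. Twenty clinical strains from duodenal ulcer or gastritis patients, with ATCC 43504 as control in each session, were subcultured twice on Columbia agar plus 10% horse serum and 0.25% yeast extract (72 h, 37 °C, 10% CO₂). Inoculum of 0.5 McFarland in Wilkins Chalgren broth, about 5 × 10⁵ CFU/spot by Steer's replicator. Plates held twofold compound dilutions down to 0.0039 µg/mL and were incubated 72 h at 37 °C, 10% CO₂. MIC was the lowest concentration inhibiting visible growth.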

Helicobacter pylori [7] = experiment: Antibacterial activity against metronidazole-resistant Helicobacter pylori isolate 1 after 72 hrs by agar dilution method; format: functional; details: isolate 1, 72 h; outline: as §3
Enterobacter = experiment: Antibacterial activity against Enterobacter after 18 to 22 hrs by broth microdilution method; format: functional; outline: as §4
Proteus vulgaris = experiment: Antibacterial activity against Proteus vulgaris after 18 to 22 hrs by broth microdilution method; format: functional; outline: as §4
Klebsiella aerogenes = experiment: Antibacterial activity against Enterobacter aerogenes after 18 to 22 hrs by broth microdilution method; format: functional; outline: as §4
[8] = test system: Staphylococcus epidermidis; experiment: Antibacterial activity against Staphylococcus epidermidis after 18 to 22 hrs by broth microdilution method; format: functional; outline: as §4
Klebsiella pneumoniae = experiment: Antibacterial activity against Klebsiella pneumoniae after 18 to 22 hrs by broth microdilution method; format: functional; outline: as §4
Escherichia coli = experiment: Antibacterial activity against Escherichia coli after 18 to 22 hrs by broth microdilution method; format: functional; outline: as §4
Staphylococcus aureus = experiment: Antibacterial activity against Staphylococcus aureus after 18 to 22 hrs by broth microdilution method; format: functional; outline: as §4
Helicobacter pylori [9] = experiment: Antibacterial activity against metronidazole-resistant Helicobacter pylori isolate 20 after 72 hrs by agar dilution method; format: functional; details: isolate 20, 72 h; outline: as §3
Staphylococcus hominis = experiment: Antibacterial activity against Staphylococcus hominis after 18 to 22 hrs by broth microdilution method; format: functional; outline: as §4
Citrobacter freundii = experiment: Antibacterial activity against Citrobacter freundii after 18 to 22 hrs by broth microdilution method; format: functional; outline: as §4
[10] = test system: Staphylococcus haemolyticus; experiment: Antibacterial activity against Staphylococcus haemolyticus after 18 to 22 hrs by broth microdilution method; format: functional; outline: as §4
Enterococcus faecalis = experiment: Antibacterial activity against Streptococcus faecalis after 18 to 22 hrs by broth microdilution method; format: functional; outline: as §4
Candida albicans = experiment: Antifungal activity against Candida albicans after 24 hrs by broth microdilution method; format: functional; outline: as §1

Compound	MIC ([Candida] sake) [µg/mL]	inhibition (AGS [1])	inhibition (AGS [2])	MIC (Pichia kudriavzevii) [µg/mL]	MIC (Helicobacter pylori [3]) [µg/mL]	MIC (Klebsiella oxytoca) [µg/mL]	MIC (Helicobacter pylori [4]) [µg/mL]	MIC (Helicobacter pylori [5]) [µg/mL]	MIC50 (Helicobacter pylori [6]) [µg/mL]	MIC90 (Helicobacter pylori [6]) [µg/mL]	MIC (Helicobacter pylori [7]) [µg/mL]	MIC (Enterobacter) [µg/mL]	MIC (Proteus vulgaris) [µg/mL]	MIC (Klebsiella aerogenes) [µg/mL]	MIC [8] [µg/mL]	MIC (Klebsiella pneumoniae) [µg/mL]	MIC (Escherichia coli) [µg/mL]	MIC (Staphylococcus aureus) [µg/mL]	MIC (Helicobacter pylori [9]) [µg/mL]	MIC (Staphylococcus hominis) [µg/mL]	also measured
O=C(O)c1ccc(NC(=O)c2cc3cc([N+](=O)[O-])ccc3oc2=O)cc1	> 128	inactive	inactive	> 128	128 (≈ 361 µM)	> 128	128 (≈ 361 µM)	64 (≈ 181 µM)	128 (≈ 361 µM)	128 (≈ 361 µM)	128 (≈ 361 µM)	> 128	> 128	> 128	> 128	> 128	> 128	> 128	64 (≈ 181 µM)	> 128	MIC (Citrobacter freundii): > 128 µg/mL; MIC [10]: > 128 µg/mL; MIC (Enterococcus faecalis): > 128 µg/mL; MIC (Candida albicans): > 128 µg/mL
CCOC(=O)c1ccc(NC(=O)c2cc3cccc(O)c3oc2=O)cc1	> 128	inactive	inactive	> 128	> 128	> 128	> 128	> 128	> 128	> 128	> 128	> 128	> 128	> 128	> 128	> 128	> 128	> 128	> 128	> 128	MIC (Citrobacter freundii): > 128 µg/mL; MIC [10]: > 128 µg/mL; MIC (Enterococcus faecalis): > 128 µg/mL; MIC (Candida albicans): > 128 µg/mL
CCOC(=O)c1ccc(NC(=O)c2cc3cc(Br)cc(Br)c3oc2=O)cc1	> 128	inactive	inactive	> 128	64 (≈ 129 µM)	> 128	64 (≈ 129 µM)	64 (≈ 129 µM)	64 (≈ 129 µM)	64 (≈ 129 µM)	64 (≈ 129 µM)	> 128	> 128	> 128	> 128	> 128	> 128	> 128	64 (≈ 129 µM)	> 128	MIC (Citrobacter freundii): > 128 µg/mL; MIC [10]: > 128 µg/mL; MIC (Enterococcus faecalis): > 128 µg/mL; MIC (Candida albicans): > 128 µg/mL
COc1ccc2cc(C(=O)Nc3ccc(C(=O)O)cc3)c(=O)oc2c1	> 128	inactive	inactive	> 128	> 128	> 128	> 128	> 128	> 128	> 128	> 128	> 128	> 128	> 128	> 128	> 128	> 128	> 128	> 128	> 128	MIC (Citrobacter freundii): > 128 µg/mL; MIC [10]: > 128 µg/mL; MIC (Enterococcus faecalis): > 128 µg/mL; MIC (Candida albicans): > 128 µg/mL
O=C(O)c1ccc(NC(=O)c2cc3cccc(O)c3oc2=O)cc1	> 128	inactive	inactive	> 128	> 128	> 128	4 (≈ 12.3 µM)	> 128	> 128	> 128	> 128	> 128	> 128	> 128	> 128	> 128	> 128	> 128	> 128	> 128	MIC (Citrobacter freundii): > 128 µg/mL; MIC [10]: > 128 µg/mL; MIC (Enterococcus faecalis): > 128 µg/mL; MIC (Candida albicans): > 128 µg/mL
Cc1ncc([N+](=O)[O-])n1CCO [METRONIDAZOLE]	–	–	–	–	128 (≈ 748 µM)	–	128 (≈ 748 µM)	64 (≈ 374 µM)	2 (≈ 11.7 µM)	128 (≈ 748 µM)	64 (≈ 374 µM)	–	–	–	–	–	–	–	128 (≈ 748 µM)	–	–
O=C(O)c1ccc(NC(=O)c2cc3cc(O)ccc3oc2=O)cc1	> 128	inactive	inactive	> 128	16 (≈ 49.2 µM)	> 128	16 (≈ 49.2 µM)	16 (≈ 49.2 µM)	16 (≈ 49.2 µM)	> 128	4 (≈ 12.3 µM)	> 128	> 128	> 128	> 128	> 128	> 128	> 128	4 (≈ 12.3 µM)	> 128	MIC (Citrobacter freundii): > 128 µg/mL; MIC [10]: > 128 µg/mL; MIC (Enterococcus faecalis): > 128 µg/mL; MIC (Candida albicans): > 128 µg/mL
CCOC(=O)N1CCC(NC(=O)c2cc3ccccc3oc2=O)CC1	> 128	inactive	inactive	> 128	128 (≈ 372 µM)	> 128	> 128	> 128	> 128	> 128	128 (≈ 372 µM)	> 128	> 128	> 128	> 128	> 128	> 128	> 128	> 128	> 128	MIC (Citrobacter freundii): > 128 µg/mL; MIC [10]: > 128 µg/mL; MIC (Enterococcus faecalis): > 128 µg/mL; MIC (Candida albicans): > 128 µg/mL
O=C(O)c1ccc(NC(=O)c2cc3cc(Br)cc(Cl)c3oc2=O)cc1	> 128	inactive	inactive	> 128	16 (≈ 37.9 µM)	> 128	32 (≈ 75.7 µM)	32 (≈ 75.7 µM)	8 (≈ 18.9 µM)	32 (≈ 75.7 µM)	16 (≈ 37.9 µM)	> 128	> 128	> 128	> 128	> 128	> 128	> 128	32 (≈ 75.7 µM)	> 128	MIC (Citrobacter freundii): > 128 µg/mL; MIC [10]: > 128 µg/mL; MIC (Enterococcus faecalis): > 128 µg/mL; MIC (Candida albicans): > 128 µg/mL
O=C(O)c1ccc(NC(=O)c2cc3cc(Br)cc(Br)c3oc2=O)cc1	> 128	inactive	inactive	> 128	16 (≈ 34.3 µM)	> 128	16 (≈ 34.3 µM)	16 (≈ 34.3 µM)	16 (≈ 34.3 µM)	16 (≈ 34.3 µM)	16 (≈ 34.3 µM)	> 128	> 128	> 128	> 128	> 128	> 128	> 128	16 (≈ 34.3 µM)	> 128	MIC (Citrobacter freundii): > 128 µg/mL; MIC [10]: > 128 µg/mL; MIC (Enterococcus faecalis): > 128 µg/mL; MIC (Candida albicans): > 128 µg/mL
CCOC(=O)N1CCC(NC(=O)c2cc3cc(Br)ccc3oc2=O)CC1	> 128	inactive	inactive	> 128	32 (≈ 75.6 µM)	> 128	64 (≈ 151 µM)	64 (≈ 151 µM)	64 (≈ 151 µM)	64 (≈ 151 µM)	32 (≈ 75.6 µM)	> 128	> 128	> 128	> 128	> 128	> 128	> 128	32 (≈ 75.6 µM)	> 128	MIC (Citrobacter freundii): > 128 µg/mL; MIC [10]: > 128 µg/mL; MIC (Enterococcus faecalis): > 128 µg/mL; MIC (Candida albicans): > 128 µg/mL
